Source: ChEMBL document CHEMBL3414544, “PAINS in the assay: chemical mechanisms of assay interference and promiscuous enzymatic inhibition observed during a sulfhydryl-scavenging HTS” (J Med Chem, 2015)
Activity calls are given as the source filed them.

Assays:
[1] = biological target: T1, Histone acetyltransferase RTT109 (Saccharomyces cerevisiae (strain ATCC 204508 / S288c) (Baker's yeast), UniProt Q07794); assay: Inhibition of Vps75-stimulated recombinant Saccharomyces cerevisiae histone acetyltransferase Rtt109 using Asf1-dH3-H4 as substrate assessed as coenzyme A production after 45 mins by CPM based HTS assay; conditions: read-out: IC50
T1 sequence (Q07794 whole entry): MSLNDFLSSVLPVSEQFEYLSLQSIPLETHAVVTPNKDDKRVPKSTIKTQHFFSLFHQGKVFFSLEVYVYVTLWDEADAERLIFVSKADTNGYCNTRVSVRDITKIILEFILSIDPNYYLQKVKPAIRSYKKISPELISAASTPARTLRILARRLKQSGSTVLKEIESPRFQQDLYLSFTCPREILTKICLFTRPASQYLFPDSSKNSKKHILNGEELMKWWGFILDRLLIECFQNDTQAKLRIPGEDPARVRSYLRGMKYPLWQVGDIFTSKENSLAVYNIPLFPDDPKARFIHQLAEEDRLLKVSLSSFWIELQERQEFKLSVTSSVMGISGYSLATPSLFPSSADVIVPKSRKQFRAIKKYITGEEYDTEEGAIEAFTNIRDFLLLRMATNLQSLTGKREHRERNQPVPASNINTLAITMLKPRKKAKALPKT
Outline: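 Recombinant Rtt109–Vps75 at 50 nM, with Asf1–dH3–H4 as substrate and acetyl-CoA as acetyl donor. Buffer contained freshly prepared 0.01% Triton X-100. The CoA product was detected by fluorescence of its CPM adduct. Plates had Z′ ≥0.5. IC50 came from a four-parameter variable-slope fit.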

[2] = biological target: T2, Histone acetyltransferase RTT109 (Saccharomyces cerevisiae (strain ATCC 204508 / S288c) (Baker's yeast)) (UniProt Q07794); assay: Inhibition of Vps75-stimulated recombinant Saccharomyces cerevisiae histone acetyltransferase Rtt109 assessed as H3K27 acetylated product at […] after 45 mins by Slot bolt inhibiton assay
T2 sequence (whole entry): T1 sequence (Q07794 whole entry)

[3] = Fluorescence quenching in HTS buffer with […] CoA assessed as fluorescence signal reduction at 10 uM after 10 mins; type: physicochemical
[4] = Fluorescence quenching assessed as fluorescence signal reduction at 10 uM after 10 mins; type: physicochemical
Outline: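 CPM (20 μM final) and CoA (5 μM final) reacted to completion in assay buffer (stable plateau, usually ~5 min); adduct solution added to wells preplated with compound; shaken 5 min, equilibrated 5 min at room temperature; fluorescence intensity read as percent signal reduction versus DMSO controls. Flagged as quencher at >20% signal reduction at 10 μM final compound.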

[5] = Fluorescence quenching in HTS buffer with 20 uM 7-diethylamino-3-(4'-maleimidyl-phenyl)-4-methylcoumarin assessed as fluorescence signal reduction at 10 uM after 10 mins; type: physicochemical
[6] = Fluorescence quenching in HTS buffer assessed as fluorescence signal reduction at 10 uM after 10 mins; type: physicochemical
[7] = biological target: T2, Histone acetyltransferase RTT109 (Saccharomyces cerevisiae (strain ATCC 204508 / S288c) (Baker's yeast)); assay: Inhibition of Vps75-stimulated recombinant Saccharomyces cerevisiae histone acetyltransferase Rtt109 assessed as H3K56 acetylated product at […] after 45 mins by Slot bolt inhibiton assay

SMILES	IC50 [1]	Activity [2]	Activity [3]	Activity [4]	Activity [5]	Activity [6]	Activity [7]
Cc1ccc(N2C(=O)CC(Sc3nnc(-c4ccccc4O)o3)C2=O)cc1 (stereo not drawn)	50 µM	Active	Not Active	Not Active	Not Active	Not Active	Active
O=S(=O)(Nc1cc(Sc2cccc3cccnc23)c(O)c2ccccc12)c1ccccc1	2.4 µM	Active	Not Active	Not Active	Not Active	Not Active	Active
Cc1ccc(N2C(=O)C=CC2=O)cc1	6 µM	Active	Not Active	Not Active	Not Active	Not Active	Active
O=[N+]([O-])c1ccc(Sc2nnnn2-c2ccccc2)c2nonc12	0.45 µM	Active	Not Active	Not Active	Not Active	Not Active	Active
O=S(=O)(Nc1cc(Sc2nc[nH]n2)c(O)c2ccccc12)c1ccccc1	1.4 µM	Active	Not Active	Not Active	Not Active	Not Active	Active
COc1ccc(N2C(=O)CC(Sc3n[nH]c(-c4ccc(C)cc4)n3)C2=O)cc1 (stereo not drawn)	10 µM	Active	Not Active	Not Active	Not Active	Not Active	Active
O=[N+]([O-])c1ccccc1-c1nnc(SC2=CS(=O)(=O)c3ccccc32)o1	5.7 µM	Active	Not Active	Not Active	Not Active	Not Active	Active
O=[N+]([O-])c1cccc(S(=O)(=O)Nc2cc(Br)c(O)c3ccccc23)c1	5.4 µM	Active	Not Active	Not Active	Not Active	Not Active	Active
O=C1C=CC(=O)N1c1ccc(Br)cc1	3 µM	Active	Not Active	Not Active	Not Active	Not Active	Active
O=C1CC(Sc2nc[nH]n2)C(=O)N1c1ccccc1 (stereo not drawn)	15 µM	Active	Not Active	Not Active	Not Active	Not Active	Active
O=[N+]([O-])c1ccc(Sc2nnc(-c3ccccc3)o2)c2nonc12	1.1 µM	Active	Not Active	Not Active	Not Active	Not Active	Active
O=[N+]([O-])c1c(SCc2ccccc2)cc(Cl)c2nonc12	1.7 µM	Active	Not Active	Not Active	Not Active	Not Active	Active
O=C1C=CC(=O)N1c1cccc(F)c1	6.1 µM	Active	Not Active	Not Active	Not Active	Not Active	Active
Cc1ccc(Sc2cc(NS(=O)(=O)c3ccc(Cl)cc3)c3ccccc3c2O)cc1	2.9 µM	inactive	Not Active	Not Active	Not Active	Not Active	Active
